Results on nine molecules are retold here after ChEMBL document CHEMBL3861996, “Arylsulfonamide derivatives of (aryloxy)ethyl pyrrolidines and piperidines as α1-adrenergic receptor antagonist with uro-selective activity” (Bioorg Med Chem, 2016).

For one experiment, the target named is T1, Adrenergic receptor alpha-1 (Rattus norvegicus, UniProt P15823+P23944+P43140).
T1 sequence (P15823 whole entry): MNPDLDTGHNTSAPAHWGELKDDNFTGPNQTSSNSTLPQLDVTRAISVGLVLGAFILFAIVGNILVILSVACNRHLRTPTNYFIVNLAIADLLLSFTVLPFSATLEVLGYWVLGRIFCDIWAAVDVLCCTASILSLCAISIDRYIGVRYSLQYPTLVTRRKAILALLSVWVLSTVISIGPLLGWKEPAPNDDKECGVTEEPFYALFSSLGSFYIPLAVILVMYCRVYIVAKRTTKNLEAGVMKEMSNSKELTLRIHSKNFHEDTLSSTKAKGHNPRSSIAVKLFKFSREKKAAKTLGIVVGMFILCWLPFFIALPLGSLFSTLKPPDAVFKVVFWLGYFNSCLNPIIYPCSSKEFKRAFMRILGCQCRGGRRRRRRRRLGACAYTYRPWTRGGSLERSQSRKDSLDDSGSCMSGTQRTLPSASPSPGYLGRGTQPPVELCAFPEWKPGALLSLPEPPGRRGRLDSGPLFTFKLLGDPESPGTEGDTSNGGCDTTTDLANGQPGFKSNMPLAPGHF
T1 sequence (P23944 whole entry): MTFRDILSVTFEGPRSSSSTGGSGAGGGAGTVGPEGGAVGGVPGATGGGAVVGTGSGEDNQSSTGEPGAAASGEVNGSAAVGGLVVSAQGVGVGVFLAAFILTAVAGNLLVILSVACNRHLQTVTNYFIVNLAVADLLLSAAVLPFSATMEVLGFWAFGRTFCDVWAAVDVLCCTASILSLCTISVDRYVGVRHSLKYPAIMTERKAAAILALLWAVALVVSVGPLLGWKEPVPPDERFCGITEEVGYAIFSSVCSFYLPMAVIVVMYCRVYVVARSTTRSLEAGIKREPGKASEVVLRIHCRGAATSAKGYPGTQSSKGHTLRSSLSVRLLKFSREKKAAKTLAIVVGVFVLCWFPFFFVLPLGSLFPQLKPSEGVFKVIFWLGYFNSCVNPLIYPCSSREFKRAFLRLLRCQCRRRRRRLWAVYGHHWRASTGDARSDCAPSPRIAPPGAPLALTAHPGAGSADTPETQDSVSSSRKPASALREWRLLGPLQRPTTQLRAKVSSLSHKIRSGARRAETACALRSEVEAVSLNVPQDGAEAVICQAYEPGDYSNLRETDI
T1 sequence (P43140 whole entry): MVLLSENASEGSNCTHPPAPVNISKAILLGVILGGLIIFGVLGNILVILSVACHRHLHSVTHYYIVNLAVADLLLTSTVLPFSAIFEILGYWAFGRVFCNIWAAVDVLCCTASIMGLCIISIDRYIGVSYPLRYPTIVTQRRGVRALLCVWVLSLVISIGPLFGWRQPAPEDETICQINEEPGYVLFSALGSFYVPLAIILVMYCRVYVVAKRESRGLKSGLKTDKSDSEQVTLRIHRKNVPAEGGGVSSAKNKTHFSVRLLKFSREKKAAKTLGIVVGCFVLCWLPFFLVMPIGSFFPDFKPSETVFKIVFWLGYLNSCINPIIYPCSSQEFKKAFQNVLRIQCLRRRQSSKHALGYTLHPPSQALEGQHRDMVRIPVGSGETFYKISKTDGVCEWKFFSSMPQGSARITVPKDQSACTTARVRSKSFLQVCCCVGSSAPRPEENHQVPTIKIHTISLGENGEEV
The experiment is described as follows: Displacement of [3H]-Prazosin from alpha1 adrenergic receptor in rat brain cerebral cortex membranes by liquid scintillation counting analysis. Type of experiment: cell membranes, Membrane. The gist of the method:
(§1)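 Rat cerebral cortex homogenized in ice-cold 50 mM Tris–HCl (pH 7.6), spun at 20,000 g for 20 min (0–4 °C), resuspended and spun again. Membranes incubated with 0.2 nM [3H]-prazosin (α1) or 2 nM [3H]-clonidine (α2) and seven to eight compound concentrations (10^-11 to 10^-4 M). Non-specific binding defined with 10 µM phentolamine (prazosin) or 10 µM clonidine (clonidine). Ended by GF/C filtration, counted by liquid scintillation. Run in duplicate; Ki from two independent experiments.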
A general note: Displacement assays read how much labelled ligand stays bound in the presence of the test substance.
With `COc1ccccc1OCCN1CCC(CNS(=O)(=O)c2cccc(Cl)c2F)CC1`, the inhibitory constant (Ki) – broadly, a measure of affinity in units of concentration, obtained from inhibition or displacement – came to 48 nM.

`COc1ccccc1OCCN1CCC(CNS(=O)(=O)c2cccc(Cl)c2)CC1` came in with a Ki of 46 nM.

As for `COc1ccccc1OCCN1CCC(CNS(=O)(=O)c2cncc3ccccc23)CC1`, the Ki was 90 nM.

`CC(C)Oc1ccccc1OCCN1CCC(CNS(=O)(=O)c2cccc(Cl)c2F)CC1` yielded a Ki of 71 nM.

Consider `COc1ccccc1OCCN1CCC(NS(=O)(=O)c2cncc3ccccc23)CC1`, for which the Ki was found to be 52 nM.

`COc1ccc(S(=O)(=O)NC2CCN(CCOc3ccccc3OC)CC2)cc1OC` showed a Ki of 99 nM.

On to `COc1ccc(S(=O)(=O)NCC2CCN(CCOc3ccccc3OC)CC2)cc1OC`, for which the Ki came out at 81 nM.

As to `CC(C)Oc1ccccc1OCCN1CCC(CNS(=O)(=O)c2cccc3cccnc23)CC1`, the Ki stood at 95 nM.

As to `COc1ccccc1OCCN1CCC(CNS(=O)(=O)c2cc(Cl)ccc2F)CC1`, the Ki was determined as 56 nM.

A further experiment has as its target T2, Adrenergic receptor alpha-2 (Rattus norvegicus, UniProt P22086+P19328+P22909).
T2 sequence (P22086 whole entry): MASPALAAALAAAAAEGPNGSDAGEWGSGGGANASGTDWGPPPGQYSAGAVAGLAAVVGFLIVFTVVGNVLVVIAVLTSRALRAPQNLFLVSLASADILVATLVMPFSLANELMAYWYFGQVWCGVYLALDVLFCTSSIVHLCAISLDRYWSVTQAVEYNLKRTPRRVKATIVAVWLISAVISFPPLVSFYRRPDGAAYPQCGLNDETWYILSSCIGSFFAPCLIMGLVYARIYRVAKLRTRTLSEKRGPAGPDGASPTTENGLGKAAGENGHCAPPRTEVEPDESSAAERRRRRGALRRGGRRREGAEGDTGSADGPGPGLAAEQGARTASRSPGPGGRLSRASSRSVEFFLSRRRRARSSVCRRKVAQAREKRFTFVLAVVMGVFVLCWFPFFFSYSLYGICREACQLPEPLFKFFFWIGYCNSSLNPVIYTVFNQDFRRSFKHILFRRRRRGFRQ
T2 sequence (P19328 whole entry): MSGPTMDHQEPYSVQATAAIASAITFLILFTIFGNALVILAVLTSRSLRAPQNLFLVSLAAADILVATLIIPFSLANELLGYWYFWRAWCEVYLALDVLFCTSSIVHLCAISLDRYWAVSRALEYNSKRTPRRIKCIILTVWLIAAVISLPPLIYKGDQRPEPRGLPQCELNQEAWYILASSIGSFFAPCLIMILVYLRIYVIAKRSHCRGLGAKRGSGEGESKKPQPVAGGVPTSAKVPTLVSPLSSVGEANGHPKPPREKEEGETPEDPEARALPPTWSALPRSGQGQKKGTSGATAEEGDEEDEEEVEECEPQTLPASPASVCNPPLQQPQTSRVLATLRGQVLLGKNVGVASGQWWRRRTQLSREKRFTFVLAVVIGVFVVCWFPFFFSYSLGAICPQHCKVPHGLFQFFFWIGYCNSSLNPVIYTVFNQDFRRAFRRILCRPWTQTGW
T2 sequence (P22909 whole entry): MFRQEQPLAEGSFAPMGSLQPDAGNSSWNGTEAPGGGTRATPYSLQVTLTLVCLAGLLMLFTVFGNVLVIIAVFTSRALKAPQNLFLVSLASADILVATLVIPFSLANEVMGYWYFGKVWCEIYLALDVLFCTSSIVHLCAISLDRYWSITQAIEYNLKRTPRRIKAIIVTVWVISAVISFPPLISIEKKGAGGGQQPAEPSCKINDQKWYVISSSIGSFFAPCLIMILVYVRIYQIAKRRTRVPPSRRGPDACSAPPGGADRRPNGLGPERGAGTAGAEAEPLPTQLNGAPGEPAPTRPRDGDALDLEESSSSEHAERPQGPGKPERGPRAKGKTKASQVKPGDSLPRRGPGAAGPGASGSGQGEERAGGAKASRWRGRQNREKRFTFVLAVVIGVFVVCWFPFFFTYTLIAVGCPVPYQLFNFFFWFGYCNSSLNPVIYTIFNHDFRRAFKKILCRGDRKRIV
The experiment is described as follows: Displacement of [3H]-Clonidine from alpha2 adrenergic receptor in rat brain cerebral cortex membranes by liquid scintillation counting analysis. Type of experiment: cell membranes, Membrane. The method, boiled down: as §1
`COc1ccccc1OCCN1CCC(CNS(=O)(=O)c2cccc(Cl)c2F)CC1` returned a Ki of 678 nM.

Turning to `COc1ccccc1OCCN1CCC(CNS(=O)(=O)c2cccc(Cl)c2)CC1`, the Ki was 439 nM.

Molecule `COc1ccccc1OCCN1CCC(CNS(=O)(=O)c2cncc3ccccc23)CC1` displayed a Ki of 695 nM.

In the case of `CC(C)Oc1ccccc1OCCN1CCC(CNS(=O)(=O)c2cccc(Cl)c2F)CC1`, the inhibitory constant (Ki) was 1212 nM.

With `COc1ccccc1OCCN1CCC(NS(=O)(=O)c2cncc3ccccc23)CC1`, the Ki came out at 297 nM.

In the case of `COc1ccc(S(=O)(=O)NC2CCN(CCOc3ccccc3OC)CC2)cc1OC`, the Ki stood at 2140 nM.

`COc1ccc(S(=O)(=O)NCC2CCN(CCOc3ccccc3OC)CC2)cc1OC`: the inhibitory constant (Ki) is 644 nM.

Molecule `CC(C)Oc1ccccc1OCCN1CCC(CNS(=O)(=O)c2cccc3cccnc23)CC1` gave a Ki of 947 nM.

Take `COc1ccccc1OCCN1CCC(CNS(=O)(=O)c2cc(Cl)ccc2F)CC1`: the inhibitory constant (Ki) is on record as 1345 nM.
